In ChEMBL document CHEMBL4184319, “Fluorescent-Labeled Selective Adenosine A2B Receptor Antagonist Enables Competition Binding Assay by Flow Cytometry” (J Med Chem, 2018) one finds Ki data, which are given here for 1 molecule.

In the assay the target is T1, Adenosine receptor A1 (Rattus norvegicus, UniProt P25099).
T1 sequence (P25099 whole entry): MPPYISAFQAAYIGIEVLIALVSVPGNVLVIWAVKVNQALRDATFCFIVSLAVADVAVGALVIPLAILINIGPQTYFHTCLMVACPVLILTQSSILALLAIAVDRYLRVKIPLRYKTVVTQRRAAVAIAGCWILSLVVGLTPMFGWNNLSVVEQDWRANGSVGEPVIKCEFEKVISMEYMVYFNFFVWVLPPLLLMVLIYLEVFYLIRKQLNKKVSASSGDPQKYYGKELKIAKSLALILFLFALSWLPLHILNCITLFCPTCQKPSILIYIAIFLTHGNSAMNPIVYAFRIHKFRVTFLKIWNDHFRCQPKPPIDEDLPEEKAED
Description: Displacement of [3H]CCPA from adenosine A1 receptor in rat brain cortical membranes after 90 mins by liquid scintillation counting method. Type of assay: cell membranes. The essentials: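 [³H]CCPA (1 nM) used with rat brain cortical or human A1-CHO membranes, 90 min at rt. Membranes pre-incubated 10-15 min with ADA 0.12 IU/mL. Nonspecific binding defined with 10 µM CADO. Compounds dissolved in DMSO, 2.5 % final. Filtration on GF/B filters with ice-cold Tris-HCl washes, then scintillation counting. Curves used 6-7 concentrations spanning 3 log units. At least three experiments, in duplicate (human) or triplicate (rat).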
(In general: Loss of bound radioactivity is the signal in a displacement assay; it reports binding, not function.)

By Ki is commonly meant a measure of affinity in units of concentration, obtained from inhibition or displacement. Turning to `CCCn1c(=O)[nH]c2nc(-c3ccc(OCC(=O)NCCC4=C5C(C)=CC(C)=[N+]5[B-](F)(F)n5c(C)cc(C)c54)cc3)[nH]c2c1=O`, affinity was put at a Ki of 422 nM.
